In ChEMBL document CHEMBL1133983, “Antiprotozoal and cytotoxicity evaluation of sulfonamide and urea analogues of quinacrine” (Bioorg Med Chem Lett, 2001):
In brackets after ≈: the same amount, converted by molar mass.

Tested on: Trypanosoma cruzi
Assay: Anti parasitic activity against Trypanosoma cruzi (cultured in murine macrophages)
Type: functional
Details: read-out: ED50 (the source's name)

Row | Compound | EC50 [µg/mL]
1 | COc1ccc2nc3cc(Cl)ccc3c(NCCCCCCNC(=O)NCc3ccccc3)c2c1 | 6.8 (≈ 13.8 µM)
2 | COc1ccc2nc3cc(Cl)ccc3c(NCCNS(=O)(=O)c3ccc4ccccc4c3)c2c1 | > 30
3 | COc1ccc2nc3cc(Cl)ccc3c(NCCNC(=O)NCc3ccccc3)c2c1 | > 30
4 | COc1ccc2nc3cc(Cl)ccc3c(NCCCCNC(=O)NCc3ccccc3)c2c1 | < 1
5 | COc1ccc2nc3cc(Cl)ccc3c(NCCCNC(=O)NCc3ccccc3)c2c1 | 22 (≈ 49 µM)
6 | COc1ccc2nc3cc(Cl)ccc3c(NCCCCNS(=O)(=O)c3ccc4ccccc4c3)c2c1 | > 30
7 | COc1ccc2nc3cc(Cl)ccc3c(NCCCNS(=O)(=O)c3ccc4ccccc4c3)c2c1 | 23.9 (≈ 47.2 µM)

Tested on: Trypanosoma cruzi
Assay: Anti parasitic activity against Trypanosoma cruzi
Type: functional
Details: read-out: ED50 (the source's name)
Outline: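 In vitro test against intracellular amastigotes of T. cruzi grown in murine macrophages.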

Row | Compound | EC50 [µg/mL]
8 | c1ccc2[nH]cnc2c1 [BENZIMIDAZOLE] | 12.4 (≈ 105 µM)

Tested on: Plasmodium falciparum
Assay: Antiparasitic activity for Plasmodium falciparum 3D7
Type: functional
Details: read-out: ED50 (the source's name)
Outline: (§1)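 Growth of P. falciparum in human red blood cells was measured by [³H]-hypoxanthine incorporation over 48 h. 3D7 is the chloroquine-sensitive strain and K1 the chloroquine-resistant strain.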

Row | Compound | EC50 [µg/mL]
9 | COc1ccc2nc3cc(Cl)ccc3c(NCCCCCCNC(=O)NCc3ccccc3)c2c1 | 0.14 (≈ 0.285 µM)
10 | COc1ccc2nc3cc(Cl)ccc3c(NCCNS(=O)(=O)c3ccc4ccccc4c3)c2c1 | 0.025 (≈ 0.0508 µM)
11 | CCN(CC)CCCC(C)Nc1ccnc2cc(Cl)ccc12 (stereo unspecified) [CHLOROQUINE] | 0.002 (≈ 0.00625 µM)
12 | COc1ccc2nc3cc(Cl)ccc3c(NCCNC(=O)NCc3ccccc3)c2c1 | 0.069 (≈ 0.159 µM)
13 | COc1ccc2nc3cc(Cl)ccc3c(NCCCCNC(=O)NCc3ccccc3)c2c1 | 0.0013 (≈ 0.00281 µM)
14 | COc1ccc2nc3cc(Cl)ccc3c(NCCCNC(=O)NCc3ccccc3)c2c1 | 0.0005 (≈ 0.00111 µM)
15 | COc1ccc2nc3cc(Cl)ccc3c(NCCCCNS(=O)(=O)c3ccc4ccccc4c3)c2c1 | 0.033 (≈ 0.0635 µM)
16 | COc1ccc2nc3cc(Cl)ccc3c(NCCCNS(=O)(=O)c3ccc4ccccc4c3)c2c1 | 0.01 (≈ 0.0198 µM)

Molecular target: Trypanothione reductase (Trypanosoma cruzi, UniProt P28593)
Sequence (P28593 whole entry): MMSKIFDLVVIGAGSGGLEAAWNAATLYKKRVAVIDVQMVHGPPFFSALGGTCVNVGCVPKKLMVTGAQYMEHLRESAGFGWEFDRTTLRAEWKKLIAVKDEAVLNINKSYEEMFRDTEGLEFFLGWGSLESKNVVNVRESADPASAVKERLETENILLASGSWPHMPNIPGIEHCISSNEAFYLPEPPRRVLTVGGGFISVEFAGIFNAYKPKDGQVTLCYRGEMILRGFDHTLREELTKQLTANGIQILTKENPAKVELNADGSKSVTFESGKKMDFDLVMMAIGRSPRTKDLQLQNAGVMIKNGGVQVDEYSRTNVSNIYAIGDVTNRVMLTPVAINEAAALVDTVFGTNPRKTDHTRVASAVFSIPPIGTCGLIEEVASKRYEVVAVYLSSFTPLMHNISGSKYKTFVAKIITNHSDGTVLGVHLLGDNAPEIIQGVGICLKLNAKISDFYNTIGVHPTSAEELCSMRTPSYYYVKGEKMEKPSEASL
Assay: Inhibitory concentration against trypanothione reductase was determined
Details: not given
Outline: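 Recombinant T. cruzi trypanothione reductase (128 mU) was followed spectrophotometrically at 25 °C in 40 mM HEPES pH 7.5 with 1 mM EDTA and NADPH. Enzyme and NADPH were preincubated for 10 min at 25 °C, inhibitor was added at varying concentrations in DMSO (1% v/v final), and the reaction was started with Try[SH]2.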

Row | Compound | IC50 [µM]
17 | COc1ccc2nc3cc(Cl)ccc3c(NCCCCCCNC(=O)NCc3ccccc3)c2c1 | 11.4
18 | COc1ccc2nc3cc(Cl)ccc3c(NCCNS(=O)(=O)c3ccc4ccccc4c3)c2c1 | 5.9
19 | CCN(CC)CCCC(C)Nc1c2ccc(Cl)cc2nc2ccc(OC)cc12 (stereo unspecified) [QUINACRINE] | 133
20 | COc1ccc2nc3cc(Cl)ccc3c(NCCNC(=O)NCc3ccccc3)c2c1 | 19.3
21 | COc1ccc2nc3cc(Cl)ccc3c(NCCCCNC(=O)NCc3ccccc3)c2c1 | 15.5
22 | COc1ccc2nc3cc(Cl)ccc3c(NCCCNC(=O)NCc3ccccc3)c2c1 | 13.1
23 | COc1ccc2nc3cc(Cl)ccc3c(NCCCCNS(=O)(=O)c3ccc4ccccc4c3)c2c1 | 5
24 | COc1ccc2nc3cc(Cl)ccc3c(NCCCNS(=O)(=O)c3ccc4ccccc4c3)c2c1 | 3.3

Tested on: Plasmodium falciparum
Assay: Anti parasitic activity for Plasmodium falciparum K1
Type: functional
Details: read-out: ED50 (the source's name)
Outline: as §1

Row | Compound | EC50 [µg/mL]
25 | CCN(CC)CCCC(C)Nc1ccnc2cc(Cl)ccc12 (stereo unspecified) [CHLOROQUINE] | 0.15 (≈ 0.469 µM)
26 | COc1ccc2nc3cc(Cl)ccc3c(NCCCNC(=O)NCc3ccccc3)c2c1 | 0.015 (≈ 0.0334 µM)

Tested on: not listed separately
Assay: Ratio of Inhibitory activity against glutathione reductase and inhibitory activity against trypanothione reductase was determined
Details: not given

Row | Compound | Selectivity
27 | COc1ccc2nc3cc(Cl)ccc3c(NCCCCCCNC(=O)NCc3ccccc3)c2c1 | 1.5
28 | COc1ccc2nc3cc(Cl)ccc3c(NCCNS(=O)(=O)c3ccc4ccccc4c3)c2c1 | 1.7
29 | CCN(CC)CCCC(C)Nc1c2ccc(Cl)cc2nc2ccc(OC)cc12 (stereo unspecified) [QUINACRINE] | > 7.5
30 | COc1ccc2nc3cc(Cl)ccc3c(NCCNC(=O)NCc3ccccc3)c2c1 | 1.4
31 | COc1ccc2nc3cc(Cl)ccc3c(NCCCCNC(=O)NCc3ccccc3)c2c1 | 3.6
32 | COc1ccc2nc3cc(Cl)ccc3c(NCCCNC(=O)NCc3ccccc3)c2c1 | 3.4
33 | COc1ccc2nc3cc(Cl)ccc3c(NCCCCNS(=O)(=O)c3ccc4ccccc4c3)c2c1 | 2.8
34 | COc1ccc2nc3cc(Cl)ccc3c(NCCCNS(=O)(=O)c3ccc4ccccc4c3)c2c1 | 8.2

Tested on: Leishmania donovani
Assay: Anti parasitic activity against Leishmania donovani (cultured in murine macrophages)
Type: functional
Details: not given

Row | Compound | ED50 [µg/mL]
35 | Pentostam | 8.9

Same assay, conditions: read-out: ED50 (the source's name)

Row | Compound | EC50 [µg/mL]
36 | COc1ccc2nc3cc(Cl)ccc3c(NCCCCCCNC(=O)NCc3ccccc3)c2c1 | 5.8 (≈ 11.8 µM)
37 | COc1ccc2nc3cc(Cl)ccc3c(NCCNS(=O)(=O)c3ccc4ccccc4c3)c2c1 | 5.8 (≈ 11.8 µM)
38 | COc1ccc2nc3cc(Cl)ccc3c(NCCNC(=O)NCc3ccccc3)c2c1 | 10.7 (≈ 24.6 µM)
39 | COc1ccc2nc3cc(Cl)ccc3c(NCCCCNC(=O)NCc3ccccc3)c2c1 | 1.9 (≈ 4.1 µM)
40 | COc1ccc2nc3cc(Cl)ccc3c(NCCCNC(=O)NCc3ccccc3)c2c1 | 1.9 (≈ 4.23 µM)
41 | COc1ccc2nc3cc(Cl)ccc3c(NCCCCNS(=O)(=O)c3ccc4ccccc4c3)c2c1 | 3.3 (≈ 6.35 µM)
42 | COc1ccc2nc3cc(Cl)ccc3c(NCCCNS(=O)(=O)c3ccc4ccccc4c3)c2c1 | 1.9 (≈ 3.75 µM)

Molecular target: T1, Glutathione reductase, mitochondrial (Homo sapiens, UniProt P00390)
T1 sequence (P00390 whole entry): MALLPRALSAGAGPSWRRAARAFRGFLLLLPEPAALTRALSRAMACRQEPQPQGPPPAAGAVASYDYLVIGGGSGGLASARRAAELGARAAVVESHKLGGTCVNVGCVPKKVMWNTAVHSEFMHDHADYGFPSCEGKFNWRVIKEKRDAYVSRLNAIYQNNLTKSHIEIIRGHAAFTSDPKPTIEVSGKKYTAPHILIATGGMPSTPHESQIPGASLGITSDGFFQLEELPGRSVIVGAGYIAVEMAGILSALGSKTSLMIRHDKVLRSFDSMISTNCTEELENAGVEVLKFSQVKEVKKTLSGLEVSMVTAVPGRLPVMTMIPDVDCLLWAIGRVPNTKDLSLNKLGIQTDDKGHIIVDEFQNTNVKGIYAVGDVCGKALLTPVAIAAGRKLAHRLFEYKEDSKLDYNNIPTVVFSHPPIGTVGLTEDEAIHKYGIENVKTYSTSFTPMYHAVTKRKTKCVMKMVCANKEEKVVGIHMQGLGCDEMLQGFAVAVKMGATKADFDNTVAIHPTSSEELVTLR
Assay: Inhibitory concentration against human Glutathione reductase was determined
Details: not given
Outline: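 Human glutathione reductase purified from erythrocytes (42.3 mU) was run spectrophotometrically at 25 °C in 40 mM HEPES pH 7.5 with 1 mM EDTA and NADPH. It was preincubated with NADPH for 10 min, inhibitor was added at varying concentrations in DMSO (1% v/v final), and glutathione disulfide was then added.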

Row | Compound | IC50 [µM]
43 | COc1ccc2nc3cc(Cl)ccc3c(NCCCCCCNC(=O)NCc3ccccc3)c2c1 | 17.1
44 | COc1ccc2nc3cc(Cl)ccc3c(NCCNS(=O)(=O)c3ccc4ccccc4c3)c2c1 | 9.9
45 | CCN(CC)CCCC(C)Nc1c2ccc(Cl)cc2nc2ccc(OC)cc12 (stereo unspecified) [QUINACRINE] | > 1000
46 | COc1ccc2nc3cc(Cl)ccc3c(NCCNC(=O)NCc3ccccc3)c2c1 | 27.2
47 | COc1ccc2nc3cc(Cl)ccc3c(NCCCCNC(=O)NCc3ccccc3)c2c1 | 55.8
48 | COc1ccc2nc3cc(Cl)ccc3c(NCCCNC(=O)NCc3ccccc3)c2c1 | 44.7
49 | COc1ccc2nc3cc(Cl)ccc3c(NCCCCNS(=O)(=O)c3ccc4ccccc4c3)c2c1 | 13.9
50 | COc1ccc2nc3cc(Cl)ccc3c(NCCCNS(=O)(=O)c3ccc4ccccc4c3)c2c1 | 27.2

Tested on: KB
Assay: Toxicity of the quinacrine derivatives was determined against the KB cell line in comparison to podophyllotoxin
Type: functional
Details: Homo sapiens, read-out: ED50 (the source's name)

Row | Compound | EC50 [µg/mL]
51 | COc1cc([C@@H]2c3cc4c(cc3[C@H](O)[C@H]3COC(=O)[C@H]23)OCO4)cc(OC)c1OC [PODOFILOX] | 0.008 (≈ 0.0193 µM)
52 | COc1ccc2nc3cc(Cl)ccc3c(NCCCCCCNC(=O)NCc3ccccc3)c2c1 | 4.3 (≈ 8.76 µM)
53 | COc1ccc2nc3cc(Cl)ccc3c(NCCNS(=O)(=O)c3ccc4ccccc4c3)c2c1 | 2.7 (≈ 5.49 µM)
54 | COc1ccc2nc3cc(Cl)ccc3c(NCCNC(=O)NCc3ccccc3)c2c1 | 4.1 (≈ 9.43 µM)
55 | COc1ccc2nc3cc(Cl)ccc3c(NCCCCNC(=O)NCc3ccccc3)c2c1 | 0.8 (≈ 1.73 µM)
56 | COc1ccc2nc3cc(Cl)ccc3c(NCCCNC(=O)NCc3ccccc3)c2c1 | 0.7 (≈ 1.56 µM)
57 | COc1ccc2nc3cc(Cl)ccc3c(NCCCCNS(=O)(=O)c3ccc4ccccc4c3)c2c1 | 0.4 (≈ 0.769 µM)
58 | COc1ccc2nc3cc(Cl)ccc3c(NCCCNS(=O)(=O)c3ccc4ccccc4c3)c2c1 | 0.4 (≈ 0.79 µM)

Tested on: Trypanosoma brucei
Assay: Anti parasitic activity against Trypanosoma brucei
Type: functional
Details: read-out: ED50 (the source's name)

Row | Compound | EC50 [µg/mL]
59 | COc1ccc2nc3cc(Cl)ccc3c(NCCCCCCNC(=O)NCc3ccccc3)c2c1 | 0.46 (≈ 0.937 µM)
60 | COc1ccc2nc3cc(Cl)ccc3c(NCCNS(=O)(=O)c3ccc4ccccc4c3)c2c1 | 0.47 (≈ 0.955 µM)
61 | N=C(N)c1ccc(OCCCCCOc2ccc(C(=N)N)cc2)cc1 [PENTAMIDINE] | 0.0002 (≈ 0.000587 µM)
62 | COc1ccc2nc3cc(Cl)ccc3c(NCCNC(=O)NCc3ccccc3)c2c1 | 0.42 (≈ 0.966 µM)
63 | COc1ccc2nc3cc(Cl)ccc3c(NCCCCNC(=O)NCc3ccccc3)c2c1 | 0.043 (≈ 0.0929 µM)
64 | COc1ccc2nc3cc(Cl)ccc3c(NCCCNC(=O)NCc3ccccc3)c2c1 | 0.083 (≈ 0.185 µM)
65 | COc1ccc2nc3cc(Cl)ccc3c(NCCCCNS(=O)(=O)c3ccc4ccccc4c3)c2c1 | 0.12 (≈ 0.231 µM)
66 | COc1ccc2nc3cc(Cl)ccc3c(NCCCNS(=O)(=O)c3ccc4ccccc4c3)c2c1 | 0.078 (≈ 0.154 µM)
